Data on four compounds can be found in ChEMBL document CHEMBL1145409, “New sst4/5-selective somatostatin peptidomimetics based on a constrained tryptophan scaffold” (J Med Chem, 2007).

The target of assay [1] is Somatostatin receptor type 4 (Homo sapiens, UniProt P31391). Briefly: Displacement of [125I][Leu8-D-Trp22, Tyr25]-SRIF28 from human SST4 receptor. The method, boiled down:
(§1)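 Membrane pellets from CHO-K1 or CCL39 cells stably expressing the human receptor subtype, cut as 20 µm sections on slides for receptor autoradiography. Full displacement of [125I]-[Leu8,D-Trp22,Tyr25]-SRIF-28 by unlabeled compound at 0.1–1000 nmol/L, SRIF-28 run in parallel. Quantified by image analysis against calibrated isotope tissue standards to give IC50; mean ± SEM of 2–4 independent repetitions.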
(In general: In a radioligand displacement assay an active substance lowers the binding of a labelled ligand.)

Assay [2] deals with Somatostatin receptor type 3 (Homo sapiens, UniProt P32745). Briefly: Displacement of [125I][Leu8-D-Trp22, Tyr25]-SRIF28 from human SST3 receptor. In short, it runs like this: as §1
Somatostatin receptor type 3, sequence (P32745 whole entry): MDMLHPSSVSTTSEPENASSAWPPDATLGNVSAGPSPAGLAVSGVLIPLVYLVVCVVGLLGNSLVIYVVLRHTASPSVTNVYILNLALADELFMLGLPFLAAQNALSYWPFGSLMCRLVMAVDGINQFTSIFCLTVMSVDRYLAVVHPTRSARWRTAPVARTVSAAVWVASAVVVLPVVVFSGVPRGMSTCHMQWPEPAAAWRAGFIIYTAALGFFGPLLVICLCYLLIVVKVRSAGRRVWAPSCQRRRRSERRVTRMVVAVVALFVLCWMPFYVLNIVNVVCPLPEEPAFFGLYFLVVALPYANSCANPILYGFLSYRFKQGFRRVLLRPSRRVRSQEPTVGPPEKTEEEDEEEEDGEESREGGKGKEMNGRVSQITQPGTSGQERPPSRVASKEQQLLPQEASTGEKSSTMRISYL
Assay [3] addresses T1, Somatostatin receptor type 5 (Homo sapiens, UniProt P35346). In words: Displacement of [125I][Leu8-D-Trp22, Tyr25]-SRIF28 from human SST5 receptor. The method, boiled down:
as §1

Assay [4] has as its target Somatostatin receptor type 1 (Homo sapiens, UniProt P30872). Briefly: Displacement of [125I][Leu8-D-Trp22, Tyr25]-SRIF28 from human SST1 receptor. In short, it runs like this:
as §1

Assay [5] addresses Somatostatin receptor type 2 (Homo sapiens, UniProt P30874). Briefly: Displacement of [125I][Leu8-D-Trp22, Tyr25]-SRIF28 from human SST2 receptor. The method, boiled down: as §1
For assay [6], the target named is T1, Somatostatin receptor type 5. In words: Agonist activity at human SST5 receptor expressed in CHOK1 cells assessed as effect on forskolin-induced cAMP production. It counts as functional, cell-based, CHO-K1. In short, it runs like this:
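Stably transfected sst5 CHO-K1 cells preincubated 30 min at 37 °C in medium with 0.5 mM IBMX, then 30 min at 37 °C with 0.5 mM IBMX, with or without 10 µM forskolin and graded compound concentrations. Cells lysed; cAMP measured by scintillation proximity assay, expressed as % stimulation over nonstimulated level. EC50 from nonlinear regression of dose-response curves; three experiments, triplicate wells.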
On the technique in general: Cyclic AMP is a second messenger, typically raised through Gs and lowered through Gi signalling.

The structures appear in SMILES notation.

Somatostatin receptor type 4, sequence (P31391 whole entry): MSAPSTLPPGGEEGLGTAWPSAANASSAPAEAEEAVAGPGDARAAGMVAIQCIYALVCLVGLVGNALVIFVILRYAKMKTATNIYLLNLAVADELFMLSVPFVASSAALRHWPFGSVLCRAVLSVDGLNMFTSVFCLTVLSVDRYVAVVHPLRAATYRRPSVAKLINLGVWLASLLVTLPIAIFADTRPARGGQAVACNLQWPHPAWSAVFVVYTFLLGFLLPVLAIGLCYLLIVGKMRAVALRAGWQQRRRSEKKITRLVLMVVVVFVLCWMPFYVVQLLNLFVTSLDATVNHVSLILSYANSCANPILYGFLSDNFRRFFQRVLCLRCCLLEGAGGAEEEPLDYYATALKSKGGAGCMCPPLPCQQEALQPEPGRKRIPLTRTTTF
Somatostatin receptor type 2, sequence (P30874 whole entry): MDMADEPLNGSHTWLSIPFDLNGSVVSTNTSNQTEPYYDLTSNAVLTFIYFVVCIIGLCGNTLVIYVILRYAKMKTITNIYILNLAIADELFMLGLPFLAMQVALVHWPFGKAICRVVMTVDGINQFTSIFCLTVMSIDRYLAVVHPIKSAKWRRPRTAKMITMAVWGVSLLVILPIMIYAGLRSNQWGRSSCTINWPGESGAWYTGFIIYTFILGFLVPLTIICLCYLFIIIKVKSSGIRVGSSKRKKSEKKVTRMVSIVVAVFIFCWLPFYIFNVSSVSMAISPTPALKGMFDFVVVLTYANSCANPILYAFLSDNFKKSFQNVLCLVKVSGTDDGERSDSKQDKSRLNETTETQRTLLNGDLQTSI
T1 sequence (P35346 whole entry): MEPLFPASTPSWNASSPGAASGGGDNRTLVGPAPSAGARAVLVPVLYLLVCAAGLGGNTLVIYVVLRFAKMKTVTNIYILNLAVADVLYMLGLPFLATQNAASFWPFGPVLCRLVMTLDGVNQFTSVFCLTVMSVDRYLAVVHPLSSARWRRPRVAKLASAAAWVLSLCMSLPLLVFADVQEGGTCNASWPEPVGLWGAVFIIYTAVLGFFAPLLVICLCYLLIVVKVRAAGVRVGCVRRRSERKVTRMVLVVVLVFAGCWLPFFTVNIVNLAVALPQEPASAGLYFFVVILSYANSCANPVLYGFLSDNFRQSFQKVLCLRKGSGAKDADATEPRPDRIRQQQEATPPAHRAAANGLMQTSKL
Somatostatin receptor type 1, sequence (P30872 whole entry): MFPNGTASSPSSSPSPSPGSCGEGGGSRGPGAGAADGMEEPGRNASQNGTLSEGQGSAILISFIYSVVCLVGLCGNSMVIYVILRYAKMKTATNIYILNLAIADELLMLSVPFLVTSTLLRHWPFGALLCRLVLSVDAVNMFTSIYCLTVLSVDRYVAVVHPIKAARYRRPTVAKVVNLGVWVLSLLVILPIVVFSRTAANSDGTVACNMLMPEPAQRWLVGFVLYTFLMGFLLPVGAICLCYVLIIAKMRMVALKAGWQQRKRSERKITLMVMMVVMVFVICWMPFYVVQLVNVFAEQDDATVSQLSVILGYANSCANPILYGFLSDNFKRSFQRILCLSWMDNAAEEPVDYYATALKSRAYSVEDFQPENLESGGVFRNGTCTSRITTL

Usually IC50 stands for the point on the concentration scale where inhibition reaches its midpoint. A low value points to inhibition by little substance. For `NCCCC[C@@H](C(=O)NCc1ccccc1)N1Cc2[nH]c3ccccc3c2C[C@@H](NC(=O)CC(c2ccccc2)c2ccccc2)C1=O`, the IC50 in assay [1] was found to be 73 nM; in assay [2] it was 694 nM; in assay [3], 8 nM; in assay [4] it was 89 nM; in assay [5], 103 nM.
The like results for `NCCCCCN1Cc2[nH]c3ccccc3c2C[C@@H](NC(=O)Cc2ccccc2)C1=O` were, in that order, 75 nM, over 1000 nM, 245 nM, over 1000 nM and over 1000 nM.
For orientation: EC50 means the concentration that produces a half-maximal response. For the compound `NCCCC[C@@H](C(=O)NCc1ccccc1)N1Cc2[nH]c3ccccc3c2C[C@@H](NC(=O)Cc2ccccc2)C1=O`, the IC50 was 3.3 nM in assay [1]; 251 nM in assay [2]; 1.2 nM in assay [3]; 233 nM in assay [4]; 83 nM in assay [5]. In addition, the EC50 in assay [6] came out at 13 nM.
On to `NCCCCCN1Cc2[nH]c3ccccc3c2C[C@@H](NC(=O)CC(c2ccccc2)c2ccccc2)C1=O`, for which the IC50 in assay [1] was 129 nM; in assay [2], over 1000 nM; in assay [3], 318 nM; in assay [4] it was over 1000 nM; in assay [5], 357 nM.
